Data from ChEMBL document CHEMBL4229380, “Arylureas derived from colchicine: Enhancement of colchicine oncogene downregulation activity” (Eur J Med Chem, 2018).

Tests used:
HT-29 [1] = test: Antiproliferative activity against human HT-29 cells after 2 days by MTT assay; type: functional, cell-based; details: HT-29, 48 h
How it was run: (§1)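 Cells (5×10^3 per well) in DMEM with 10% FBS, glucose, glutamine and antibiotics were exposed to serial dilutions (stocks in DMSO) for 2 days at 37 °C, 5% CO2. MTT was added for 3 h, formazan was dissolved in DMSO and absorbance read at 490 nm. Viability was taken as % of untreated cells. IC50 was read graphically from three independent experiments.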

MCF7 = test: Antiproliferative activity against human MCF7 cells after 2 days by MTT assay; type: functional, cell-based; details: MCF7, 48 h; how it was run: as §1
HeLa = test: Antiproliferative activity against human HeLa cells after 2 days by MTT assay; type: functional, cell-based; details: 48 h; how it was run: as §1
HEK293 = test: Antiproliferative activity against human HEK293 cells after 2 days by MTT assay; type: cell-based; details: HEK293, 48 h; how it was run: as §1
HT-29 [2] = test: Induction of apoptosis in human HT-29 cells assessed as viable cells at 1 nM after 48 hrs by Annexin V-FITC staining-based flow cytometric analysis (reference value: 82 +/- 1%); type: functional; details: HT-29, 48 h, read-out: Activity
HT-29 [3] = test: Induction of apoptosis in human HT-29 cells assessed as apoptotic cells at 1 nM after 48 hrs by Annexin V-FITC staining-based flow cytometric analysis (reference value: 13 +/- 3%); type: functional
HT-29 [4] = test: Induction of apoptosis in human HT-29 cells assessed as necrotic cells at 1 nM after 48 hrs by Annexin V-FITC staining-based flow cytometric analysis (reference value: 2 +/- 6%); type: functional
HT-29 [5] = test: Effect on c-MYC gene expression in human HT-29 cells assessed as c-MYC level at 1 nM after 48 hrs by RT-qPCR analysis; type: functional
How it was run: (§2)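 HT-29 cells at 70–80% confluence were seeded at 1.5×10^5 per well and left 24 h, then treated 48 h, with DMSO as control. Total RNA was extracted and VEGF-A, c-Myc and hTERT were quantified by TaqMan qPCR, normalized to β-actin and to living cell number. Results are % expression versus control, at least three measurements.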

HT-29 [6] = test: Effect on hTERT gene expression in human HT-29 cells assessed as hTERT level at 1 nM after 48 hrs by RT-qPCR analysis; type: functional; how it was run: as §2
HT-29 [7] = test: Effect on VEGF gene expression in human HT-29 cells assessed as VEGF level at 1 nM after 48 hrs by RT-qPCR analysis; type: functional; how it was run: as §2
HT-29 [8] = test: Effect on c-MYC protein expression in human HT-29 cells assessed as c-MYC level at 1 nM after 48 hrs by ELISA; type: functional
How it was run: (§3)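 HT-29 cells (1.5×10^5 per well, 24 h pre-culture) were treated 48 h and washed in PBS. They were lysed in Tris pH 7.4 buffer with detergents, phosphatase inhibitors, PMSF and protease inhibitors. Lysates were adjusted to 200 µg/mL protein (Bradford) and total c-Myc or VEGFR-2 was measured by sandwich ELISA kit. Values are % of DMSO control, ≥3 measurements.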

HT-29 [9] = test: Effect on VEGFR2 protein expression in human HT-29 cells assessed as VEGFR2 level at 1 nM after 48 hrs by ELISA; type: functional; how it was run: as §3
HT-29 [10] = test: Effect on VEGF protein expression in human HT-29 cells assessed as secreted VEGF level in culture media at 1 nM after 48 hrs by ELISA

IC50 (HT-29 [1]): 1.2 nM | IC50 (MCF7): 1.5 nM | IC50 (HeLa): 12 nM
SMILES: COc1cc2c(c(OC)c1OC)-c1ccc(OC)c(=O)cc1[C@@H](NC(=O)Nc1ccc(-c3ccccc3)cc1)CC2
IC50 (HEK293): 1.7 nM | viability at 0.001 µM (HT-29 [2]): 86% | Activity (HT-29 [3]): 11% | Activity (HT-29 [4]): 3% | Activity (HT-29 [5]): 85% | Activity (HT-29 [6]): 60% | Activity (HT-29 [7]): 72% | Activity (HT-29 [8]): 119% | Activity (HT-29 [9]): 74% | Activity (HT-29 [10]): 72%
